Experimental data taken from ChEMBL document CHEMBL4190284, “Exploring the Sponge Consortium Plakortis symbiotica-Xestospongia deweerdtae as a Potential Source of Antimicrobial Compounds and Probing the Pharmacophore for Antituberculosis Activity of Smenothiazole A by Diverted Total Synthesis” (J Nat Prod, 2017).
Values after ≈ are worked out from the molar mass of the structure shown.

Experiments:
[1] = system: Mycobacterium tuberculosis; assay: Antitubercular activity against Mycobacterium tuberculosis H37Rv by broth microdilution Alamar blue assay; type: functional
Outline: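 Mtb H37Rv growth was measured by broth microdilution Alamar blue assay (MABA). Percentage inhibition at each concentration gave the MIC, defined as the lowest concentration preventing visible bacterial growth. Rifampicin served as positive control. Values are means of three experiments.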

[2] = system: Panel NCI-60 (60 carcinoma cell lines); assay: Cytotoxicity against human NCI60 cells assessed as cell growth at 10 uM relative to control; type: cell-based
Outline: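 Single-dose screen at 10 μM across the full NCI 60 cell line panel; read-out was percent cell growth.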

DU-145 = assay: Cytotoxicity against human DU145 cells assessed as reduction in cell viability; type: functional, cell-based
A2058 = assay: Cytotoxicity against human A2058 cells assessed as reduction in cell viability; type: functional, cell-based
Plasmodium falciparum = assay: Antiplasmodial activity against Plasmodium falciparum W2 assessed as parasite growth inhibition relative to control; type: functional
Vero = assay: Cytotoxicity against African green monkey Vero cells assessed as reduction in cell viability; type: cell-based; details: Chlorocebus sabaeus

Compound	MIC [1] [µg/mL]	further results
C=C(C/C=C(\C)C(=O)N[C@H](C(=O)N1CCC[C@H]1c1nccs1)C(C)C)Cc1ccccc1	> 128	Activity [2]: > 90%
CC1=C(O)[C@@](C)(CCCCCCCCCCCCc2ccc(O)cc2)OC1=O	> 128	–
C/C(=C\C/C(=C\Cl)Cc1ccccc1)C(=O)N[C@H](C(=O)N1CCC[C@H]1c1nccs1)C(C)C	4.1 (≈ 8.43 µM)	IC50 (DU-145): 15 µM; IC50 (A2058): 20 µM; growth inhibition (GI) (Plasmodium falciparum): 55%; IC50 (Vero): > 128 µg/mL
CC1=C(O)[C@@](C)(CCCCC[C@H](C)CCCCc2ccc(O)cc2)OC1=O	> 128	–
CC1=C(O)[C@@](C)(CCCCC[C@H](C)CCCCc2ccc(O)c(O)c2)OC1=O	> 128	–
CO[C@H]1/C=C/O[C@@]2(C)Oc3c(C)c(O)c4c(O)c(c(/C=N/N5CCN(C)CC5)c(O)c4c3C2=O)NC(=O)/C(C)=C\C=C\[C@H](C)[C@H](O)[C@@H](C)[C@@H](O)[C@@H](C)[C@H](OC(C)=O)[C@@H]1C [RIFAMPIN]	0.1 (≈ 0.122 µM)	–
